Data as given in ChEMBL document CHEMBL4184326, “Development of Thioaryl-Based Matrix Metalloproteinase-12 Inhibitors with Alternative Zinc-Binding Groups: Synthesis, Potentiometric, NMR, and Crystallographic Studies” (J Med Chem, 2018).
Activity calls are given as the source filed them. The calls are words filed in the database; no cut-off is given here.

Columns and labels:
[1] = Metal chelating activity assessed as compound-Zn2+ complex formation at 1:1 metal to compound molar ratio at pH 3 to 8 by potentiometric titration method
Method in brief: (§1)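 pH-potentiometric titration in 60% w/w DMSO/H2O, 25.0 ± 0.1 °C, I 0.1 M KCl, 0.1 M KOH titrant. Glass electrode calibrated with HCl/KOH via Gran's method. Ligand (4−7) × 10−4 M at Zn:L 0:1, 1:1 and 1:2, in duplicate. pKw 15.75. Constants were fitted in Hyperquad with a Zn(II) hydrolysis model included.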

[2] = target: Macrophage metalloelastase (Homo sapiens, UniProt P39900); experiment: Inhibition of recombinant human MMP-12 using Mca-Lys-Pro-Leu-Gly-Leu-Dap(Dnp)-Ala-Arg-NH2 as substrate preincubated for 3 hrs followed by substrate addition measured every 10 secs for 15 mins by fluorometric assay
[3] = Protonation constant, log K of the compound; assay type: physicochemical; conditions: 60% w/w DMSO/H2O; method in brief: as §1
[4] = Metal chelating activity assessed as compound-Zn2+ complex formation by measuring free metal ion levels at compound to metal molar ratio 10 at pH 6 by potentiometric titration method
Interstitial collagenase = target: T1, Interstitial collagenase (Homo sapiens, UniProt P03956); experiment: Inhibition of recombinant human MMP-1 using Mca-Lys-Pro-Leu-Gly-Leu-Dap(Dnp)-Ala-Arg-NH2 as substrate preincubated for 3 hrs followed by substrate addition measured every 10 secs for 15 mins by fluorometric assay
T1 sequence (P03956 whole entry): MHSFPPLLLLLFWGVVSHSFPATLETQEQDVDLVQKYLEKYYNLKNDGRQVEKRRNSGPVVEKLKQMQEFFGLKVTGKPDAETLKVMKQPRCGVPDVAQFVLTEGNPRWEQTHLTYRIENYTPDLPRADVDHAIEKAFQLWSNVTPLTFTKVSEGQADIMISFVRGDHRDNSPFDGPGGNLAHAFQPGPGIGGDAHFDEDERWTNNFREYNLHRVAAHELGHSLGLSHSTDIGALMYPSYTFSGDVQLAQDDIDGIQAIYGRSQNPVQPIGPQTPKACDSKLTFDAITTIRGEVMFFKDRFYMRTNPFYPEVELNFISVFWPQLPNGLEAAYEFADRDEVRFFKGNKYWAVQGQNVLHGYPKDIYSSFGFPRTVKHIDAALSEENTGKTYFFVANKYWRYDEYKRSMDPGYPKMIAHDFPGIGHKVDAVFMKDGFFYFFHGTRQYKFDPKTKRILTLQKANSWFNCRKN

[5] = target: Matrix metalloproteinase-14 (Homo sapiens, UniProt P50281); experiment: Inhibition of recombinant human MMP-14 catalytic domain using Mca-Lys-Pro-Leu-Gly-Leu-Dap(Dnp)-Ala-Arg-NH2 as substrate preincubated for 3 hrs followed by substrate addition measured every 10 secs for 15 mins by fluorometric assay
[6] = Metal chelating activity assessed as compound-Zn2+ complex formation at 1:2 metal to compound molar ratio at pH 3 to 8 by potentiometric titration method; method in brief: as §1
[7] = target: 72 kDa type IV collagenase (Homo sapiens, UniProt P08253); experiment: Inhibition of recombinant human MMP-2 using Mca-Lys-Pro-Leu-Gly-Leu-Dap(Dnp)-Ala-Arg-NH2 as substrate preincubated for 3 hrs followed by substrate addition measured every 10 secs for 15 mins by fluorometric assay
[8] = target: Matrix metalloproteinase-9 (Homo sapiens, UniProt P14780); experiment: Inhibition of recombinant human MMP-9 using Mca-Lys-Pro-Leu-Gly-Leu-Dap(Dnp)-Ala-Arg-NH2 as substrate preincubated for 3 hrs followed by substrate addition measured every 10 secs for 15 mins by fluorometric assay
[9] = Metal chelating activity assessed as compound-Zn2+ complex formation at 1:1 metal to compound molar ratio at pH 3 to 8 by 1H NMR method
[10] = Drug level in KCl/DMSO/water solution treated with 2-(2-((4'-Methoxy-[1,1'-biphenyl]-4-yl)sulfonyl)phenyl)-acetic hydroxamic acid; assay type: physicochemical; conditions: buffer
Homo sapiens [11] = organism: Homo sapiens; experiment: Selectivity ratio of IC50 for recombinant human MMP-2 to IC50 for recombinant human MMP-12
Homo sapiens [12] = organism: Homo sapiens; experiment: Selectivity ratio of IC50 for recombinant human MMP-9 to IC50 for recombinant human MMP-12
Homo sapiens [13] = organism: Homo sapiens; experiment: Selectivity ratio of IC50 for recombinant human MMP-14 catalytic domain to IC50 for recombinant human MMP-12

Sequence of Macrophage metalloelastase (P39900 whole entry): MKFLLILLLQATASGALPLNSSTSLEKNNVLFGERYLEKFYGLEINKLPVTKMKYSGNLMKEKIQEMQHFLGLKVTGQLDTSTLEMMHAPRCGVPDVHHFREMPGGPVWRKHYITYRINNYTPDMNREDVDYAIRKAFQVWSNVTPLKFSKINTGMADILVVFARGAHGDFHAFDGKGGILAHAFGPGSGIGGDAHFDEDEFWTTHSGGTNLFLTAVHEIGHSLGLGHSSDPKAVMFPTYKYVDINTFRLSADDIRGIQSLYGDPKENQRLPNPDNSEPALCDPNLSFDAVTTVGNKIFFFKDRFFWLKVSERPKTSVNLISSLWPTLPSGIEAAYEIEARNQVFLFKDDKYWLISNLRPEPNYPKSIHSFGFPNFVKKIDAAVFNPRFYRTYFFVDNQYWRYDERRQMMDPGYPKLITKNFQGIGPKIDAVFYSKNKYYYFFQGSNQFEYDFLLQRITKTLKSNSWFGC
Sequence of Matrix metalloproteinase-9 (P14780 whole entry): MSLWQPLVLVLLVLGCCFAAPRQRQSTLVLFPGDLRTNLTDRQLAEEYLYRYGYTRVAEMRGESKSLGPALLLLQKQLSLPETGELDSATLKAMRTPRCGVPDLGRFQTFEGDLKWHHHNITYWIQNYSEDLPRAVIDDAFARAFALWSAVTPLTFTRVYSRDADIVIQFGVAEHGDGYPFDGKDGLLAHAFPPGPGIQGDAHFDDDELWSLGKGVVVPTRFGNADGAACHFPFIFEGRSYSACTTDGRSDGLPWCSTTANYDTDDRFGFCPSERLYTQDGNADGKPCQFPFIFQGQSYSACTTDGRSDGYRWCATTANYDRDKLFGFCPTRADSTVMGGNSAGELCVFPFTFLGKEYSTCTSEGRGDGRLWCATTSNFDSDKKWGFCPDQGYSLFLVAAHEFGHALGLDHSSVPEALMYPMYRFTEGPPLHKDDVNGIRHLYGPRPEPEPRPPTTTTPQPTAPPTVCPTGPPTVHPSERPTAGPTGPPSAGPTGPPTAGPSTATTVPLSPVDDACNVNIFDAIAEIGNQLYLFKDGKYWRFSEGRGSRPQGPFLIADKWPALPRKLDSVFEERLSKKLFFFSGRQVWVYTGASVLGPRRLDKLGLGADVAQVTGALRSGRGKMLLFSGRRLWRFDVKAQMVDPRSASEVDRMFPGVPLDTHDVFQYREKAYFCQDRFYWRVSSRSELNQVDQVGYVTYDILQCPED
Sequence of 72 kDa type IV collagenase (P08253 whole entry): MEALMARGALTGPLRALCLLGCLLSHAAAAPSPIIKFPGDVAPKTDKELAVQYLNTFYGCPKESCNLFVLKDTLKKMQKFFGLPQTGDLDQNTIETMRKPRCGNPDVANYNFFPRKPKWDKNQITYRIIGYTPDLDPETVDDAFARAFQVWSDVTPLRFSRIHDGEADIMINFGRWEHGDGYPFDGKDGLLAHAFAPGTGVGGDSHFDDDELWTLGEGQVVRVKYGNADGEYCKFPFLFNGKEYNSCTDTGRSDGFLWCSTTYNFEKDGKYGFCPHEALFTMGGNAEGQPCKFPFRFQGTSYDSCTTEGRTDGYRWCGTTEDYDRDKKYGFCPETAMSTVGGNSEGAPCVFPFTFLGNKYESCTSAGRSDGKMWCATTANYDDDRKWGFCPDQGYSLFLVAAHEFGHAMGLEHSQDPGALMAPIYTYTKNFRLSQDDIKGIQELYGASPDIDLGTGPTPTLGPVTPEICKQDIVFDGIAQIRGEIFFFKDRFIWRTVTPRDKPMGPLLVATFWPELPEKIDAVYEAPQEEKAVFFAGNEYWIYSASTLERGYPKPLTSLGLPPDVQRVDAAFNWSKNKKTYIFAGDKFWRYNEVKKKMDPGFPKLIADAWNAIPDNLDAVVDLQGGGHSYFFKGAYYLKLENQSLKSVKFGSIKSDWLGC

Structure (SMILES) | Activity [1] | IC50 [2] | log K [3] | log(activity) [4] | IC50 (Interstitial collagenase) | IC50 [5] | Activity [6] | IC50 [7] | IC50 [8] | Activity [9] | Drug metabolism [10] | Ratio IC50 (Homo sapiens [11]) | Ratio IC50 (Homo sapiens [12]) | Ratio IC50 (Homo sapiens [13])
COc1ccc(-c2ccc(Sc3ccccc3CC(=O)NO)cc2)cc1 | Active | 0.004 µM | 10.29 | 6.04 | 250 µM | 2 µM | Active | – | – | – | – | – | – | –
COc1ccc(-c2ccc(S(=O)(=O)c3ccccc3CC(=O)NS(C)(=O)=O)cc2)cc1 | Active | 3.5 µM | 5.5 | 6.56 | – | – | Active | 3.6 µM | 3.7 µM | Active | – | – | – | –
COc1ccc(-c2ccc(Sc3ccccc3CC(=O)O)cc2)cc1 | Active | 0.04 µM | – | 6.04 | – | – | inactive | – | – | – | – | – | – | –
COc1ccc(-c2ccc(Sc3ccccc3C(CCC(=O)O)C(=O)O)cc2)cc1 (centres undefined) | Active | 0.026 µM | – | 6.04 | – | – | Active | 0.66 µM | 2.96 µM | – | – | – | – | –
COc1ccc(-c2ccc(Sc3ccccc3C(=O)CS(C)(=O)=O)cc2)cc1 | – | 230 µM | – | – | – | – | – | 230 µM | 332 µM | – | – | – | – | –
COc1ccc(-c2ccc(Sc3ccccc3CP(=O)(O)O)cc2)cc1 | – | 0.25 µM | – | – | – | – | – | 0.25 µM | 1.12 µM | – | – | – | – | –
COc1ccc(-c2ccc(S(=O)(=O)c3ccccc3CC(=O)NS(=O)(=O)C(F)(F)F)cc2)cc1 | Active | 7.5 µM | < 2 | 6.91 | – | – | inactive | 2.5 µM | 24.5 µM | Active | – | – | – | –
COc1ccc(-c2ccc(Sc3ccccc3CC(=O)NS(C)(=O)=O)cc2)cc1 | Active | 3.3 µM | 5.5 | 6.1 | – | – | inactive | – | 18 µM | Active | – | – | – | –
COc1ccc(-c2ccc(S(=O)(=O)c3ccccc3CP(=O)(O)O)cc2)cc1 | – | 0.6 µM | – | – | – | – | – | – | – | – | – | – | – | –
COc1ccc(-c2ccc(S(=O)(=O)c3ccccc3CC(=O)O)cc2)cc1 | Active | – | – | 6.1 | – | – | Active | – | – | – | Metabolite_Detected | – | – | –
COc1ccc(-c2ccc(S(=O)(=O)c3ccccc3C(=O)CS(C)(=O)=O)cc2)cc1 | – | > 10 µM | – | – | – | – | – | > 10 µM | > 10 µM | – | – | – | – | –
COc1ccc(-c2ccc(S(=O)(=O)c3ccccc3C3CCC(=O)N(O)C3=O)cc2)cc1 (centres undefined) | Active | 0.04 µM | 9.03 to 9.35 | 6.13 | > 10 µM | 4 µM | Active | 0.414 µM | 1.43 µM | – | – | – | – | –
COc1ccc(-c2ccc(S(=O)(=O)c3ccccc3C(CCC(=O)O)C(=O)O)cc2)cc1 (centres undefined) | Active | 0.51 µM | – | 6.14 | – | – | Active | 1.35 µM | 14.3 µM | – | – | – | – | –
COc1ccc(-c2ccc(Sc3ccccc3CC(=O)NS(=O)(=O)C(F)(F)F)cc2)cc1 | Active | 2.1 µM | < 2 | 6.75 | – | – | inactive | 46 µM | 50 µM | Active | – | – | – | –
COc1ccc(-c2ccc(Sc3ccccc3C3CCC(=O)N(O)C3=O)cc2)cc1 (centres undefined) | Active | 0.033 µM | 9.03 to 9.35 | 6.05 | 260 µM | 40 µM | Active | 0.67 µM | 5.8 µM | – | – | 20 | 176 | 1200
